Source: PubChem
Compounds with a hit are over-represented: about 5.1% of the library has one in this group of screens.
STAT3 inh: reduces IL-6 driven STAT3 reporter signal; U3A cells, IL-6 STAT3-luciferase reporter, luminescence; host cell line lacks STAT1; inhibition, % at 5.5 µM; hit rate 0.89% among 190,000;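 active = inhibition above the mean inhibition across all screened compounds plus 3 SD, cut at about 44% in these data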
STAT3 act-1: STAT3 signaling activation; U3A cells, IL-6 STAT3-luciferase reporter, luminescence; 100% = signal with IL-6 EC80 alone; activation (% of control), % at 5.6 µM; hit rate 0.91% among 190,000; AID 871;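 active = activation above the screen-wide mean of compound activation plus 3 SD, cut at about 130% in these data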
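Material: human U3A cells carrying STAT3-luciferase construct. Measured by: reporter luminescence signal. Timing: compound 1 h, then IL-6 6 h at 37 °C.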
STAT1 act-1: increases IFN-gamma driven STAT1 reporter signal. NIH 3T3 STAT1-luciferase reporter, luminescence; 100% = IFN-gamma alone, no compound. activation (% of control), % at 5.5 µM. hit rate 2.6% among 200,000. AID 932;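 active = activation above the screen-wide mean activation plus 3 SD, cut at about 130% in these data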
NF-kB neuron act: NF-kB expression increase, human neuronal cells | fold change at 12.5 µM | NF-kB reporter expression; hits give high values | hit rate 1.6% among 190,000; in the data active = fold change above about 3.3
STAT1 inh: inhibitors of IFN-gamma induced STAT1 signaling; NIH 3T3 STAT1-luciferase reporter, luminescence; inhibition, % at 5.5 µM; hit rate 0.35% among 200,000; AID 920;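 active = inhibition above a set limit, the mean inhibition across all tested compounds plus 3 SD, cut at about 34% in these data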
APP 5'UTR act: APP 5'UTR luciferase reporter activation; hit rate 1% among 190,000; AID 1276; activation, % at 2 µM; SH-SY5Y APP 5'UTR luciferase reporter, luminescence; zero percent = DMSO vehicle wells;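 active = activation above a set limit, based on mean plus 3 SD of controls, cut at about 140% in these data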
STAT3 act-2: confirmation of STAT3 signaling activators; shares compounds with STAT3 act-1; U3A STAT3-luciferase reporter, IL-6 potentiation, luminescence; U3A cells lack STAT1; 100 means same as IL-6 alone; potentiation (% of control), % at 5.7 µM; hit rate 64% among 1,200;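 active = percent activation of the STAT3 luciferase reporter above a set limit taken from the earlier primary screen, cut at about 130% in these data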
NFkB act 2: counter-screen for STAT3 activators: NF-kappaB activation; AID 1309; hit rate 11% among 1,200; shares compounds with STAT3 act-1; activation (% of control), % at 5.7 µM; human cells, NF-kappaB reporter activation; in the data active = activation above about 120%;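 note: reporter induced by TNF-alpha stimulation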
STAT1 act-2: counter-screen for STAT3 activators: STAT1 activation; shares compounds with STAT3 act-1; NIH 3T3 STAT1-luciferase reporter, IFN-gamma, luminescence; activation (% of control), % at 5.7 µM; hit rate 13% among 1,200; AID 1318;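 active = activation above the solvent-only control well mean plus 3 SD, set per screening run, cut at about 120% in these data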
Each line names hits and unclear results; the compound was inactive in the other large screens (follow-up assays come after a bar, where shown).

Cc1ccc(C(=O)NCc2ccco2)cc1S(=O)(=O)N1CCOCC1	none
CC1CCCC(NC(=O)COC(=O)CN2C(=O)C3CCCCC3C2=O)C1C (stereo not drawn)	none
CCc1ccc2c(c1)C(=O)c1ccccc1C2=O	STAT3 act-1 142, NF-kB neuron act 3.5 | STAT3 act-2 151 | NFkB act 2 131 | STAT1 act-2 165
O=C(/C(C=Nc1cccc(C(F)(F)F)c1)=C(/O)c1ccco1)C(F)(F)F	none
O=C(CC1C(=O)NCCN1Cc1cccc(Oc2ccccc2)c1)NCCc1ccccn1 (stereo not drawn)	none
CCC(c1nnc(SCc2nc3ccccc3s2)n1Cc1ccccc1)N(C)C (stereo not drawn)	STAT3 act-1 152 | STAT3 act-2 141 | NFkB act 2 inactive | STAT1 act-2 inactive
Cc1nnc(SCc2nc3ccccc3s2)n1-c1ccccc1	STAT3 act-1 147 | STAT3 act-2 149 | NFkB act 2 inactive | STAT1 act-2 134
O=C(CC(Nc1cccc(Cl)c1Cl)C(=O)O)c1ccccc1 (stereo not drawn)	STAT3 act-1 140 | STAT3 act-2 149 | NFkB act 2 inactive | STAT1 act-2 inactive
CC(Oc1ccccc1)C(=O)Nc1ccccc1O (stereo not drawn)	STAT3 act-1 137.1 | STAT3 act-2 inactive | NFkB act 2 inactive | STAT1 act-2 inactive
CN(C)c1ncccc1-c1nc2ccccc2s1	none
COC(=O)c1ccccc1NC(=O)C(C)Oc1ccccc1 (stereo not drawn)	none
O=C(c1ccco1)[C@@H]1[C@@H]2C(=O)N(c3ccc(Br)cc3)C(=O)[C@@H]2C2c3ccccc3C=CN21 (stereo partly drawn)	STAT3 act-1 142 (no result: NF-kB neuron act) | STAT3 act-2 inactive | NFkB act 2 inactive | STAT1 act-2 inactive
Oc1csc(Cc2nc(-c3ccc(-c4ccccc4)cc3)cs2)n1	none
O=C(N/N=C/c1ccc(C(F)(F)F)cc1)c1ccc(O)cc1	none
Cc1cc(C)c(NC(=O)CSc2nc3[nH]ncc3c(=O)[nH]2)c(C)c1	none
CCC(=O)N=c1sc2cc(F)cc(F)c2n1C	STAT3 act-1 140 (no result: NF-kB neuron act) | STAT3 act-2 inactive | NFkB act 2 inactive | STAT1 act-2 139
CCCCn1c(O)c(/C=C/C=C/C=Nc2ccccc2)sc1=S	none
O=C(Nc1ccccc1)c1ccc2snnc2c1	none
Cn1c2ccccc2c2cc(C(=O)NNS(=O)(=O)c3ccc(F)cc3)sc21	STAT3 act-1 136.0 | STAT3 act-2 inactive | NFkB act 2 inactive | STAT1 act-2 inactive
O=C(O)C(Cc1ccccc1)N1C(=O)c2cccc3cccc(c23)C1=O (stereo not drawn)	STAT3 act-1 143.5 | STAT3 act-2 142.6 | NFkB act 2 inactive | STAT1 act-2 inactive
O=C(c1cc([N+](=O)[O-])ccc1N1CCN(S(=O)(=O)c2ccc(Cl)c(Cl)c2)CC1)N1CCOCC1	none
COc1ccc2c(c1)Cc1sc(NC(=O)c3cccnc3)nc1-2	none
CCOC(=O)C1(CC2CCCCO2)CCN(Cc2cc3ccccc3[nH]2)CC1 (stereo not drawn)	STAT3 act-1 143.8 | STAT3 act-2 135.8 | NFkB act 2 inactive | STAT1 act-2 inactive
CCOC(=O)c1c(NC(=O)CSc2nnc(-c3c[nH]c4ccccc34)n2CCOC)sc2c1CCCCC2	none
CN1c2ccsc2C(O)=C(C(=S)Nc2ccc(F)c(Cl)c2)S1(=O)=O	STAT3 act-1 142 | STAT3 act-2 inactive | NFkB act 2 inactive | STAT1 act-2 inactive
O=C(CNCCc1ccc(Cl)cc1Cl)NCc1ccco1	none
COc1ccccc1N=C(C)C1=C(O)CC(c2ccccc2)CC1=O (stereo not drawn)	STAT3 act-1 148, NF-kB neuron act 3.5 | STAT3 act-2 inactive | NFkB act 2 140 | STAT1 act-2 inactive
O=C(CCCOc1ccc(Cl)cc1)N1CCOCC1	none
CCOC(=O)c1c(NC(=O)CSc2nc3ccccc3s2)sc(C(C)=O)c1C	none
CC(=O)Nc1ccc(S(=O)(=O)N2CC3(C)CC2CC(C)(C)C3)cc1 (stereo not drawn)	STAT3 act-1 137 | STAT3 act-2 inactive | NFkB act 2 inactive | STAT1 act-2 inactive
O=C(COC(=O)/C=C/c1ccccc1[N+](=O)[O-])NC1CC1	STAT3 act-1 149 | STAT3 act-2 142 | NFkB act 2 inactive | STAT1 act-2 inactive
Cc1ccc2nc(NC(=O)CCCc3nc4ccccc4s3)sc2c1	none
Cn1nc(-c2ccc(Cl)cc2)c2cc(C(=O)NCCCN3CCCC3)sc21	STAT3 act-1 166 | STAT3 act-2 155 | NFkB act 2 inactive | STAT1 act-2 inactive
Cc1ccsc1-c1ccnc(-n2cccc2)n1	STAT3 act-1 146.5 | STAT3 act-2 inactive | NFkB act 2 inactive | STAT1 act-2 inactive
CCc1cc2c(NCCC(=O)O)nc(C)nc2s1	STAT3 act-1 157.9 | STAT3 act-2 140.0 | NFkB act 2 inactive | STAT1 act-2 inactive
Cc1ccc(C)n1-c1ccc(-c2ccn[nH]2)cc1	none
COc1ccccc1Cc1nc(-c2ccc(Br)o2)no1	STAT3 act-1 156 | STAT3 act-2 136 | NFkB act 2 inactive | STAT1 act-2 126
Cc1nn(CC(=O)NCc2cc3ccccc3[nH]2)c(C)c1[N+](=O)[O-]	STAT3 act-1 138 | STAT3 act-2 161 | NFkB act 2 inactive | STAT1 act-2 inactive
Cc1ccc(S(=O)(=O)NCC(=O)OCC(=O)c2ccc(Br)s2)cc1	none
Cc1nn(CC(=O)NCc2ccccc2F)c(C)c1[N+](=O)[O-]	none
Cc1cc(Cl)c(S(=O)(=O)Nc2cc(S(=O)(=O)N3CCOCC3)ccc2F)cc1OCC(N)=O	none
CC(C)NC(=O)c1cc2c(-c3ccc(Cl)cc3)nn(C)c2s1	STAT3 act-1 158 | STAT3 act-2 150 | NFkB act 2 inactive | STAT1 act-2 inactive
CCOc1ccccc1-c1nnc(SCC(=O)NC2CC3CCC2C3)n1CC (stereo not drawn)	STAT3 act-1 160 | STAT3 act-2 169 | NFkB act 2 127 | STAT1 act-2 162
COc1cc(NC(=O)c2ccccc2)c(OC)cc1Cl	STAT3 act-1 150 | STAT3 act-2 143 | NFkB act 2 inactive | STAT1 act-2 inactive
CN(C)CCNC(=O)c1sc2cccc(F)c2c1Cl	none
